A selection: hits, their analogues and other compounds. The true share with any hit is near 2.5%.
NadD block – blocks S. aureus nicotinate mononucleotide adenylyltransferase; purified NadD enzyme, colorimetric absorbance read-out; inhibition, % at 20 µM; actives 0.78% (n = 360,000); AID 602399; in the data active = inhibition above about 26%
GalR3 antag – human GalR3 antagonism; HEK293 GalR3-CNG cAMP membrane potential fluorescence; galR3 body fused to GalR1 C-terminus; inhibition, % at 3 µM; actives 0.44% (n = 360,000); AID 651719;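 active = inhibition above the screen-wide average plus 3 SD, cut at about 13% in these data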;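 note: forskolin and galanin both at EC90 stimulate the cells; cAMP rise reported by CNG channel membrane potential dye signal; 0% = forskolin plus galanin with DMSO and 100% = forskolin alone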
NR2E3 ag-1 – human photoreceptor-specific nuclear receptor agonism; Q9Y5X4; CHO-S Gal4-NCOR/VP16-NR2E3 two-hybrid, luciferase; inhibition of corepressor binding, % at 3.98 µM; actives 0.35% (n = 360,000); AID 602229;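 active = inhibition above the mean of all tested compounds plus 3 SD, cut at about 70% in these data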;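 note: 0% = DMSO with NR2E3 transfected cells and 100% = cells lacking NR2E3 construct; higher means lower luciferase signal from less NR2E3 corepressor binding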
Target sequence (Q9Y5X4 whole entry, looked up, the tested form may be a part): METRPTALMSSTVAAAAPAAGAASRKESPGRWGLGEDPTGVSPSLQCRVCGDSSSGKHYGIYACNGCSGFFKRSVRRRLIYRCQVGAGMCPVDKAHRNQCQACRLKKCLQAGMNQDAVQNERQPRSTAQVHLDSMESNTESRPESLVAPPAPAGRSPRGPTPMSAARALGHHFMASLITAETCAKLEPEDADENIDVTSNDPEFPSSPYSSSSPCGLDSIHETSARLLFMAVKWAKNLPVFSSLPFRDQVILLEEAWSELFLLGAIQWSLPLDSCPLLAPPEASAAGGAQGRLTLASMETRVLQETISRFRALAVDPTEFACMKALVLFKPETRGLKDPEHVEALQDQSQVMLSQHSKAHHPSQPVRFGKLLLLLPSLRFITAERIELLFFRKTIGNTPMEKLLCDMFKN
NR2E3 ag-2 – agonists of human nuclear receptor NR2E3; Q9Y5X4; GST-NR2E3/biotin-RetCOR TR-FRET, 1536-well; inhibition of corepressor binding, % at 4.78 µM; actives 0.12% (n = 320,000);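 active = percent inhibition above the cutoff of mean plus 3 SD of all tested compounds, set per screening campaign, cut at about 20% in these data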;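 note: 0% = DMSO wells and 100% = biotin wells as full block of FRET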
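Material: NR2E3–RetCOR corepressor complex | Quantity: 1.35 nM GST-tagged NR2E3 final | Schedule: 5 h at 4 °C | Replication: Singlicate compound wells | Reagent: RetCOR corepressor, biotinylated, 7 nM | Controls: Biotin wells as high control, 0.6% DMSO wells as low control | Signal: TR-FRET, Eu(K)-anti-GST donor, streptavidin-D2 acceptor, ex 340, em 617/671 nm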
MsrA inhibitor – bovine MsrA inhibition; inhibition, % at 15.5 µM; actives 0.75% (n = 360,000); purified bovine MsrA, absorbance read-out; in the data active = inhibition above about 4.5%;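 note: 0% = vehicle wells with enzyme and 100% = reference inhibitor wells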
MsrA act – bovine methionine sulfoxide reductase A activation; purified bovine MsrA, absorbance read-out; activation, % at 10.6 µM; actives 0.3% (n = 360,000); AID 602163; in the data active = activation above about 7.5%;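 note: 0% = vehicle and 100% = reference activator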
MsrA act confirm – confirmation of bovine methionine sulfoxide reductase A activators | actives 12% (n = 1,000) | activation, % at 10.6 µM | purified bovine MsrA, absorbance read-out | AID 602270 | shares compounds with MsrA act; in the data active = activation above about 4%;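 note: enzyme coupled to thioredoxin and thioredoxin reductase with NADPH; 0% = vehicle wells and 100% = reference activator wells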
* hit, by the source's call; . = no result shown.

SMILES | NadD block | GalR3 antag | NR2E3 ag-1 | NR2E3 ag-2 | MsrA inhibitor | MsrA act | MsrA act confirm
COc1ccc(O)c(C(=O)CC(=O)c2ccncc2)c1 | 2 | -5 | -81 | . | 0 | -1 | .
CN(C)c1ccc(/C=N/NC(=O)c2ccccn2)cc1 | 3 | -4 | -129 | -3 | 4 | -5 | .
CCOC(=O)c1[nH]c2ccc(F)cc2c1NC(=O)CN1CCN(C/C=C/c2ccccc2)CC1 | 1 | -3 | 11 | 0 | 0 | 10* | -1
CCOc1ccc(-n2c(SCC(N)=O)nnc2-c2cccnc2)cc1 | -5 | 4 | 18 | -2 | 0 | -1 | .
COc1ccc(-c2nnc(SCC(=O)NC(=O)NCc3ccccc3)o2)cc1 | -6 | -5 | 0 | 0 | 0 | 9.7* | -1
Cc1ccc2nc(SCC(=O)Nc3cc(C(F)(F)F)ccc3N3CCOCC3)[nH]c2c1 | -6 | -1 | 38 | -3 | 0 | -2 | .
COC(=O)C1CSC(C)(C)C(=O)N1 (stereo unspecified) | 3 | 1 | 15 | 1 | -1 | -1 | .
Cc1cc(C)nc(NC(=O)c2cc(Br)ccc2Cl)n1 | -1 | -6 | -13 | 3 | -1 | 1 | .
C(=Cc1nc2ccccc2o1)c1ccc2c(c1)OCO2 | 4 | -7 | -102 | . | 1 | -3 | .
O=C(NCc1ccccc1)c1ccc2c(=O)n(CC3CCCO3)c(=S)[nH]c2c1 (stereo unspecified) | 1 | 8 | -6 | 0 | 1 | 13* | 3
COc1ccccc1OCc1ccc(C(=O)Nc2ccccc2)cc1 | -9 | -5 | -31 | 3 | 0 | 12* | 1
CCn1c(SCC(=O)Nc2oc(-c3ccccc3)c(-c3ccccc3)c2C#N)nnc1-c1ccncc1 | 17 | -7 | -12 | 2 | 2 | -12 | .
Cc1ccc(C#N)c(SCc2cc3c(cc2Cl)OCO3)n1 | 3 | -5 | 6 | 5 | 0 | -6 | .
O=C1C(=O)c2c(ccc3ccccc23)-c2ccccc21 | 6 | -4 | -16 | . | 0 | 12* | 8.2*
CC(C)CC1NC(=O)N(CC(=O)Nc2ccc3c(c2)OCCO3)C1=O (stereo unspecified) | -2 | 3 | -29 | 0 | -1 | 13* | -4
CCn1c2c(c(=N)c3c1CCC3)CCC2 | -1 | -2 | -16 | 3 | 0 | -2 | .
CCOc1ccc(S(=O)(=O)Nc2cc(SCC(=O)O)c(O)c3ccccc23)cc1 | 9 | -10 | 3 | . | 2 | -3 | .
O=C(CSc1nc2cc(Cl)ccc2s1)c1cc2ccccc2o1 | -4 | 4 | 10 | 4 | 2 | 9.9* | -2
Cn1c(Oc2ccncc2)nc2cc(-c3ccsc3)sc2c1=O | -2 | -4 | -18 | . | 3 | 15* | -2
NS(=O)(=O)c1ccc(NC(=O)NC2CC(=O)N(c3ccc4c(c3)OCCO4)C2)cc1 (stereo unspecified) | 0 | -3 | -10 | 0 | 0 | 11* | -2
S=c1[nH]ccc2ccccc12 | 2 | -2 | -32 | . | 1 | 9.8* | 2
O=Nc1ccc(NOC(=O)c2ccccc2Br)cc1 | -4 | 0 | -17 | -2 | 2 | 10* | -1
CC(C)C[C@H]1CNC(=O)C(=O)N1C[C@@H]1CCCN1C[C@H](Cc1ccccc1)N1C[C@H](Cc2ccccc2)N(CC2CCCCC2)C(=O)C1=O | 26 | -6 | -10 | . | -1 | 7.9* | 0
CCN(CC)C(=O)CSc1ncnc2sc(-c3ccccc3)cc12 | 2 | -9 | -102 | 5 | 2 | 7.7* | 1
NCC(=O)N1CCC(C(=O)N[C@@H](Cc2c[nH]c3ccccc23)C(=O)O)CC1 | -8 | -11 | -6 | . | 0 | -1 | .
SMILES | NadD block | GalR3 antag | NR2E3 ag-1 | NR2E3 ag-2 | MsrA inhibitor | MsrA act | MsrA act confirm
Cc1ccc(S(=O)(=O)NC(CC(=O)O)c2ccc(F)cc2)cc1 (stereo unspecified) | -3 | -1 | -20 | 1 | -1 | -5 | .
COc1ccc(N2CCN(C(=O)C(=O)c3ccc(F)cc3)CC2)cc1 | . | 3 | . | . | 1 | . | .
O=C(COC(=O)Cc1ccc(Br)cc1)NCC1CCCO1 (stereo unspecified) | 0 | -4 | 3 | . | -1 | -2 | .
CNC(=S)Nc1sc2c(c1C(=O)OC)CCC2 | -1 | -6 | -13 | 4 | 2 | 8.4* | 2
CC(CN1CCN(c2ccccc2)CC1)c1ccccc1 (stereo unspecified) | -5 | -5 | -9 | 0 | 0 | -7 | .
CCCN(CCC)S(=O)(=O)c1ccc(C(=O)NCc2ccco2)cc1 | -1 | -7 | -46 | 1 | 2 | -1 | .
Cc1ccc(C(=O)ON=C2CCN(S(=O)(=O)c3ccccc3)CC2)cc1 | 2 | -7 | -31 | 5 | 1 | 7.7* | 1
Cc1cccc(NC(=O)c2cc(S(=O)(=O)N3CCCCC3)ccc2Cl)n1 | -3 | 0 | -29 | . | 0 | 12* | -1
Oc1c(Cl)cc(Oc2cc(Cl)c(O)c(CN3CCOCC3)c2)cc1CN1CCOCC1 | -3 | -5 | -23 | . | 0 | 8.7* | -1
COc1ccc(-c2nc(CSCC(=O)NCC3CCCO3)c(C)o2)cc1OC (stereo unspecified) | 3 | -4 | -14 | 0 | 0 | -5 | .
CC(C)C[C@@H]1NC(=O)[C@H](Cc2ccccc2)N(C)C(=O)[C@H](C)NC(=O)c2ccccc2NC(=O)[C@H](Cc2ccc(O)cc2)N(C)C1=O | 10 | 1 | 15 | -1 | 1 | -6 | .
S=C(NCCN1CCOCC1)N/N=C/c1ccccc1 | 8 | 3 | -2 | -1 | 2 | -1 | .
COc1ccc(S(=O)(=O)Nc2cc(C)c(O)c(S(=O)(=O)c3ccccc3)c2)cc1 | -2 | -5 | -30 | 0 | 0 | 9.3* | 1
O=C1CC(C(=O)NCCc2ccccc2)SC(=Nc2ccccc2)N1 (stereo unspecified) | 1 | 1 | -3 | 3 | -1 | -4 | .
O=C(Nc1ccc2c(c1)OCCO2)C(c1cc2ccccc2o1)N1CCN(C/C=C/c2ccccc2)CC1 (stereo unspecified) | 12 | -6 | 13 | . | 0 | 16* | -2
Cc1ccc(NC(=O)c2csc(-c3ccccc3)c2C)cc1 | -4 | -4 | -29 | . | 1 | -5 | .
C=C1CCC[C@]2(C)C[C@H]3OC(=O)C(CN(C)CC(OC)OC)[C@H]3CC12 (stereo partly specified) | -9 | -8 | 9 | 0 | 0 | 8.7* | -2
Cc1cccc(N2CCN(C3=NC(=O)C(=C4CCCCC4)S3)CC2)c1 | 4 | -5 | -16 | -1 | 1 | 8.0* | 0
CN(C(=O)c1ccc(NC(=O)Cc2cccc(NC(=O)C3CCN(C(=O)C4CC4)CC3)c2)cc1)C1CC1 | 6 | -1 | -25 | . | 0 | -1 | .
Cc1cccc(NC(=O)NC(=O)c2ccccc2)n1 | -1 | 1 | -38 | -1 | 0 | 8.1* | 1

Screening data from PubChem.
